Measured values as given in ChEMBL document CHEMBL4017520, “Discovery, Structure-Activity Relationship, and Antiparkinsonian Effect of a Potent and Brain-Penetrant Chemical Series of Positive Allosteric Modulators of Metabotropic Glutamate Receptor 4” (J Med Chem, 2017).
Activity calls are given as the source filed them. The calls are words filed in the database; no cut-off is given here.

Key:
Rattus norvegicus [1] = species: Rattus norvegicus; experiment: Protection against 6-OHDA induced parkinsonian motor deficit in Sprague-Dawley rat after 28 days post surgery; type: functional
Rattus norvegicus [2] = experiment: Toxicity in 6-OHDA induced parkinsonian motor deficit Sprague-Dawley rat model assessed as induction of dyskinesia at 20 mg/kg, ip; type: organism-based; details: in vivo
Rattus norvegicus [3] = experiment: Toxicity in 6-OHDA induced parkinsonian motor deficit Sprague-Dawley rat model assessed as induction of overacting rearing behavior at 20 mg/kg, ip; type: organism-based; details: in vivo
[4] = target: T1, Metabotropic glutamate receptor 4 (Homo sapiens, UniProt Q14833); experiment: Positive allosteric modulation of recombinant human mGlu4 receptor expressed in HEK293 cells co-expressing Gi/Gq assessed as increase in glutamate-induced calcium flux preincubated for 10 mins followed by glutamate addition measured for 3 mins by Fluo4-AM dye based fluorescence assay; type: functional, cell-based; details: read-out: EC50
T1 sequence (Q14833 whole entry): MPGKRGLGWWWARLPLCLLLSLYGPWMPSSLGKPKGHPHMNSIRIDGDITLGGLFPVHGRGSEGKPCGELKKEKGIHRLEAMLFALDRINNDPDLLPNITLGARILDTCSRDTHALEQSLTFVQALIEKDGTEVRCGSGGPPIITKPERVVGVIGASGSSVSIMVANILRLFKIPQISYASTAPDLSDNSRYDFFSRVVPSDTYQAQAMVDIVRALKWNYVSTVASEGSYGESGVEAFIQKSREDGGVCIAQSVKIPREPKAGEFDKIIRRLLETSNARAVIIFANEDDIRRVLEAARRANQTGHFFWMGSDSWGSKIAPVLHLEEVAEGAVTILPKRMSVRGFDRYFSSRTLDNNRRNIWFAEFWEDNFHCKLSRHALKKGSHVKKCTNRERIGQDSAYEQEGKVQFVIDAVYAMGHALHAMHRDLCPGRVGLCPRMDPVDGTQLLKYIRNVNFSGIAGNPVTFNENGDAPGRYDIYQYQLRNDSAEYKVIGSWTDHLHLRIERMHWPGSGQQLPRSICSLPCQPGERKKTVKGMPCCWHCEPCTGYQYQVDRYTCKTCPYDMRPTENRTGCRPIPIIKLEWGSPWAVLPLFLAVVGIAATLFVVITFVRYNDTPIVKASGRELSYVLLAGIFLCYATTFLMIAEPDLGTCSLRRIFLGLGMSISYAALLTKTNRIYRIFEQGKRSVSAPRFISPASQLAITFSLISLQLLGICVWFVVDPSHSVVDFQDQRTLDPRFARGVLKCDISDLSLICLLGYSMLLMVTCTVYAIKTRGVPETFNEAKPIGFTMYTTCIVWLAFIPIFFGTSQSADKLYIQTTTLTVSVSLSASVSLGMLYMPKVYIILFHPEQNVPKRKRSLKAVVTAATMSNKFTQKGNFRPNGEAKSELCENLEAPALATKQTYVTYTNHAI

[5] = target: T1, Metabotropic glutamate receptor 4; experiment: Positive allosteric modulation of recombinant human mGlu4 receptor expressed in HEK293 cells co-expressing chimeric G protein assessed as increase in EC20 glutamate-induced […]; type: functional, cell-based
[6] = target: Metabotropic glutamate receptor 4 (Rattus norvegicus, UniProt P31423); experiment: Positive allosteric modulation of rat mGlu4 receptor expressed in HEK293 cells co-expressing Gi/Gq assessed as increase in glutamate-induced calcium flux preincubated for 10 mins followed by glutamate addition measured for 3 mins by Fluo4-AM dye based fluorescence assay; type: functional, cell-based
Metabotropic glutamate receptor 4 (Rattus norvegicus, UniProt P31423), sequence (P31423 whole entry): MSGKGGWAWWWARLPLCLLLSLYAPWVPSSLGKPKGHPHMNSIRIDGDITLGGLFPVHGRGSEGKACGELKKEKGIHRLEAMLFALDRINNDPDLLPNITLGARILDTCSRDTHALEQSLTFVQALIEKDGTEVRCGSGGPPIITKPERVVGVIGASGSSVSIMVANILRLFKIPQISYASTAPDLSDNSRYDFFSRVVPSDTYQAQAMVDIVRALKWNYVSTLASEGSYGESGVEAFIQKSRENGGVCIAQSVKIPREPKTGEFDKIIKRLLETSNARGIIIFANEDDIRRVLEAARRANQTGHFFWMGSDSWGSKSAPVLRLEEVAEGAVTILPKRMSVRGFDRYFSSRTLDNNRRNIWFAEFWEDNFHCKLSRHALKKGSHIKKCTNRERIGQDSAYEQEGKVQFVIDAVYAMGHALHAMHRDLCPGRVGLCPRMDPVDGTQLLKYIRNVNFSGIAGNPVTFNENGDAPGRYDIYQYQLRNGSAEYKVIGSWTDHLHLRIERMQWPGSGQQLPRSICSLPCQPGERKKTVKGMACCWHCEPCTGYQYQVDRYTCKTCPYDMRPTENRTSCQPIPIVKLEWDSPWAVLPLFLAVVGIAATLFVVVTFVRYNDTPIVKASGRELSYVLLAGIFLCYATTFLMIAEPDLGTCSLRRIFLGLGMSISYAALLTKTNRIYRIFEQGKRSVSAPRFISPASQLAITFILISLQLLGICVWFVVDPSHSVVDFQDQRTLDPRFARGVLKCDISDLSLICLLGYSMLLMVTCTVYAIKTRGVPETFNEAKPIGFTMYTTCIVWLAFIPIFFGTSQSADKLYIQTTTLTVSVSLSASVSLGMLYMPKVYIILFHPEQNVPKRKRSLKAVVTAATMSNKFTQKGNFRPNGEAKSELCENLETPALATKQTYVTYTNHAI

Homo sapiens [7] = species: Homo sapiens; experiment: Selectivity ratio of compound effect for positive allosteric modulation of recombinant human mGlu4 receptor to compound effect for activity at human mGlu6 receptor
Rattus norvegicus [8] = species: Rattus norvegicus; experiment: Activity at AMPA glutamate receptor in rat cerebral cortex at 10 uM
In short: (§1)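 Inhibition of orthosteric ligand binding to NMDA, AMPA and kainate receptors on rat cerebral cortex membranes, tested up to 10 μM.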

Rattus norvegicus [9] = species: Rattus norvegicus; experiment: Activity at NMDA glutamate receptor in rat cerebral cortex at 10 uM; in short: as §1
Rattus norvegicus [10] = species: Rattus norvegicus; experiment: Activity at kainate glutamate receptor in rat cerebral cortex at 10 uM; in short: as §1
[11] = Activity at COMT (unknown origin) up to 10 uM; type: ADME; details: human
[12] = target: Amine oxidase [flavin-containing] A (Homo sapiens, UniProt P21397); experiment: Activity at MAO-A (unknown origin) up to 10 uM; type: ADME
Amine oxidase [flavin-containing] A, sequence (P21397 whole entry): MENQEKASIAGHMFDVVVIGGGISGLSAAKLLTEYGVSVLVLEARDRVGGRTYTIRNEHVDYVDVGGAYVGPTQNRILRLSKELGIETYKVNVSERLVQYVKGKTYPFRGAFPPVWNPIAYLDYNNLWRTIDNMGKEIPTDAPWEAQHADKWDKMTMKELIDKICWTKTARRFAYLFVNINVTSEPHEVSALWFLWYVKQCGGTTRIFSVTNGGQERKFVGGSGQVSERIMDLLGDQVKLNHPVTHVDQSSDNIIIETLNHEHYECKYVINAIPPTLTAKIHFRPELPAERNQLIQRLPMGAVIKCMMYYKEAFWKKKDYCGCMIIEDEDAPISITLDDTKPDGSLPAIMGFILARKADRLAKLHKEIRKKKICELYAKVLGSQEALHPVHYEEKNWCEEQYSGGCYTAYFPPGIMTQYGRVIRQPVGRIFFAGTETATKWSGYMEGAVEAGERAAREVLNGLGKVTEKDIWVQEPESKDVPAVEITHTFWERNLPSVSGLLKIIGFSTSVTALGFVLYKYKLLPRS

[13] = target: Amine oxidase [flavin-containing] B (Homo sapiens, UniProt P27338); experiment: Activity at MAO-B (unknown origin) up to 10 uM; type: ADME
Amine oxidase [flavin-containing] B, sequence (P27338 whole entry): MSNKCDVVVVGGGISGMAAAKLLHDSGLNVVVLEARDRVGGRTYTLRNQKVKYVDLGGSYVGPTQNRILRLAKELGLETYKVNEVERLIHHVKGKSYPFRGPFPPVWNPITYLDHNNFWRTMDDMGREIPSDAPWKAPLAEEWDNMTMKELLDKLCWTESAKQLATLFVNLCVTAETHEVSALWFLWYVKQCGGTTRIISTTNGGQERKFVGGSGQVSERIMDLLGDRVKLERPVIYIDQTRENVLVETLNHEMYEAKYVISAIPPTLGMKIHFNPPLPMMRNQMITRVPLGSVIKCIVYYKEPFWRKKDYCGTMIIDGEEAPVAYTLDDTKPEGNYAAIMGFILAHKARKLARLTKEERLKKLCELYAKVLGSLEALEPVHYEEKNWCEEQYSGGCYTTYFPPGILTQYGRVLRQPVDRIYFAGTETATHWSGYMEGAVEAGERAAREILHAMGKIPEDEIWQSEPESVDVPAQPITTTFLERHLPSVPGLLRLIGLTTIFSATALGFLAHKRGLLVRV

[14] = Cmax in Sprague-Dawley rat at 1 mg/kg, iv administered as single dose by LC-MS/MS analysis; type: ADME, organism-based; parameters: dose 1 mg/kg, route intravenous; details: in vivo
[15] = Half life in Sprague-Dawley rat at 1 mg/kg, iv administered as single dose by LC-MS/MS analysis; type: ADME, organism-based; details: in vivo
In short: (§2)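 Single iv dose, 1 mg/kg in rat or 2 mg/kg in mouse; plasma PK parameters derived; brain/plasma ratio taken at 1 h postdose (rat) or 30 min postdose (mouse). Mean of 3 rats; 2 mice for mouse Cmax and brain/plasma.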

[16] = AUC (0 to infinity) in Sprague-Dawley rat at 1 mg/kg, iv administered as single dose by LC-MS/MS analysis; type: ADME, organism-based; parameters: dose 1 mg/kg, route intravenous, time infinity; details: in vivo
[17] = Plasma clearance in Sprague-Dawley rat at 1 mg/kg, iv administered as single dose by LC-MS/MS analysis; type: ADME, organism-based; in short: as §2
[18] = Volume of distribution in Sprague-Dawley rat at 1 mg/kg, iv administered as single dose by LC-MS/MS analysis; type: ADME, organism-based; details: in vivo
In short: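 Single intravenous dose: rats 1 mg/kg, mice 2 mg/kg. Plasma concentration–time data yielded Cmax, t1/2, AUC0−∞, plasma clearance and volume of distribution. Values are mean ±SEM of 3 animals.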

[19] = Ratio of drug level in Sprague-Dawley rat brain to plasma at 1 mg/kg, iv after 1 hr post dose administered as single dose by LC-MS/MS analysis; type: ADME, organism-based; details: read-out: BPR; in short: as §2
[20] = Cmax in Sprague-Dawley rat plasma at 10 mg/kg, po administered as single dose by LC-MS/MS analysis; type: ADME, organism-based; parameters: dose 10 mg/kg, route oral
In short: (§3)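 Rats given a single oral dose of 10 mg/kg. The first plasma sample was taken at 15 min, and sampling continued to 24 h postdose. Brain was sampled at 30 min. Values are the mean (±SEM) of 3 rats.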

[21] = Tmax in Sprague-Dawley rat plasma at 10 mg/kg, po administered as single dose by LC-MS/MS analysis; type: ADME, organism-based
In short: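 Single-dose plasma PK after ip (10 or 30 mg/kg) or oral (10 mg/kg) dosing in rats, and oral 10 mg/kg dosing in mice. […] Values are mean ±SEM of 3 rats or 2 mice.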

[22] = AUC (0 to infinity) in Sprague-Dawley rat plasma at 10 mg/kg, po administered as single dose by LC-MS/MS analysis; type: ADME, organism-based; parameters: dose 10 mg/kg, time infinity, route oral; in short: as §3
[23] = Drug uptake in Sprague-Dawley rat brain at 10 mg/kg, po after 30 mins post dose administered as single dose by LC-MS/MS analysis; type: ADME, organism-based; details: read-out: Drug uptake; in short: as §3
Brain = experiment: AUC (0 to infinity) in Sprague-Dawley rat brain at 10 mg/kg, po administered as single dose by LC-MS/MS analysis; type: ADME, organism-based; parameters: dose 10 mg/kg, time infinity, route oral; details: in vivo
In short: (§4)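 Rats given a single oral dose of 10 mg/kg. Brain concentrations were measured at 30, 60 and 90 min postdose, and brain AUC0–inf was determined. Values are the mean of three rats. Lower limit of quantification was 1 ng/mL.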

Homo sapiens [24] = species: Homo sapiens; experiment: Selectivity ratio of compound effect for positive allosteric modulation of recombinant human mGlu4 receptor to compound effect for agonist activity at human mGlu8 receptor
Homo sapiens [25] = species: Homo sapiens; experiment: Selectivity ratio of compound effect for positive allosteric modulation of recombinant human mGlu4 receptor to compound effect for agonist activity at human mGlu7 receptor
[26] = target: T1, Metabotropic glutamate receptor 4; experiment: Positive allosteric modulation of recombinant human mGlu4 receptor expressed in HEK293 cells co-expressing chimeric G protein assessed as increase in glutamate-induced calcium flux after 10 mins by Fluo4-AM dye based fluorescence assay; type: functional, cell-based
[27] = target: T1, Metabotropic glutamate receptor 4; experiment: Positive allosteric modulation of recombinant human mGlu4 receptor expressed in HEK293 cells co-expressing chimeric Gi/Gq assessed as increase in EC20 glutamate-induced calcium flux at 15 uM preincubated for 10 mins followed by glutamate addition measured for 3 mins by Fluo4-AM dye based fluorescence assay relative to control; type: functional, cell-based
[28] = Drug uptake in Sprague-Dawley rat brain at 10 mg/kg, po after 90 mins post dose administered as single dose by LC-MS/MS analysis; type: ADME, organism-based; details: read-out: Drug uptake; in short: as §4
[29] = Drug uptake in Sprague-Dawley rat brain at 10 mg/kg, po after 60 mins post dose administered as single dose by LC-MS/MS analysis; type: ADME, organism-based; details: read-out: Drug uptake; in short: as §4
[30] = Ratio of AUC (0 to infinity) in Sprague-Dawley rat brain to plasma at 10 mg/kg, po administered as single dose by LC-MS/MS analysis; type: ADME, organism-based; details: read-out: Ratio AUC
[31] = Ratio of drug level in Sprague-Dawley rat brain to plasma at 25 mg/kg, po administered as single dose by LC-MS/MS analysis; type: ADME, organism-based; details: read-out: BPR
In short: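 Sprague−Dawley rats dosed orally at 25 mg/kg in water; plasma and brain concentrations followed over time to derive brain/plasma ratio.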

[32] = target: T1, Metabotropic glutamate receptor 4; experiment: Positive allosteric modulation of recombinant human mGlu4 receptor expressed in HEK293 cells co-expressing chimeric Gi/Gq protein assessed as fold shift of glutamate potency at 3 uM after 10 mins by Fluo4-AM dye based fluorescence assay relative to control

With N[C@@H](Cc1ccc(O)c(O)c1)C(=O)O [LEVODOPA] the Activity (Rattus norvegicus [1]) was “Dose-dependent effect”, the Activity (Rattus norvegicus [2]) was “Non-Toxic” and the Activity (Rattus norvegicus [3]) was “Toxic”.

Molecule O/N=c1\cc(-c2cc3sccc3cn2)oc2ccc(CCCN3CCOCC3)cc12 [FOLIGLURAX] has an EC50 [4] of 79 nM, an Emax [5] of 70% and an EC50 [6] of 47 nM. The Selectivity ratio (Homo sapiens [7]) was 15, the Activity (Rattus norvegicus [8]) was “inactive” and the Activity (Rattus norvegicus [9]) was “inactive”. The Activity (Rattus norvegicus [10]) was “inactive”, the Activity [11] was “Not Active” and the Activity [12] was “Not Active”. The Activity [13] was “Not Active”, the Cmax [14] was 325 ng/mL and the half-life [15] was 0.9 h. The AUC(0-inf) [16] was 163 ng·h/mL, the clearance [17] was 104 mL/min/kg and the Vd [18] was 8.02 L/kg. For the same molecule, the Kp at 1 h [19] was 8.4, the Cmax [20] was 94 ng/mL and the Tmax [21] was 1.17 h. The AUC(0-inf) [22] was 432 ng·h/mL, the concentration at 0.5 h [23] was 458 ng/g and the AUC (Brain) was 2713 ng·h/g. It also gave a Selectivity ratio (Homo sapiens [24]) of 50, a Selectivity ratio (Homo sapiens [25]) of 110 and an EC50 [26] of 79 nM. The Emax [27] was 32%, the concentration at 1.5 h [28] was 818 ng/g and the concentration at 1 h [29] was 785 ng/g. For the same molecule, the Kp [30] was 6.6, the Kp [31] was ≤ 13.5 and the fold change (FC) [32] was 10.
